Measurements reported in ChEMBL document CHEMBL4715734, “Discovery of the Potent and Selective M1 PAM-Agonist N-[(3R,4S)-3-Hydroxytetrahydro-2H-pyran-4-yl]-5-methyl-4-[4-(1,3-thiazol-4-yl)benzyl]pyridine-2-carboxamide (PF-06767832): Evaluation of Efficacy and Cholinergic Side Effects” (J Med Chem, 2016).
≈ marks a conversion by molar mass, not a printed value.

Legend:
[1] = Toxicity in male Beagle dog assessed as decrease in QT interval at 3 mg/kg, po administered as single dose observed upto 9 hrs post last dose by telemetry; assay type: organism-based, Canis lupus familiaris; conditions: in vivo
Outline: (§1)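 Crossover telemetry study in dogs at three oral doses (0.3, 1 and 3 mg/kg), N=4. Endpoints were blood pressure, maximum systolic left ventricular pressure, LV +dP/dt max, activity, heart rate, and RR, QT and QTc intervals, followed up to 9 h post dose.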

[2] = Toxicity in male Beagle dog assessed as decrease in QTc interval at 3 mg/kg, po administered as single dose observed upto 9 hrs post last dose by telemetry; assay type: organism-based, Canis lupus familiaris; conditions: in vivo; outline: as §1
[3] = Ratio of fAUC in rat brain to plasma; assay type: ADME, cell-free; conditions: brain and plasma, read-out: Ratio AUC
[4] = Toxicity in po dosed dog assessed as NOAEL using spray-dried dispersion formulation; assay type: organism-based, Canis lupus familiaris; conditions: in vivo
[5] = Toxicity in rat assessed as increase in food intake at 10 mg/kg, po administered for 14 days; assay type: organism-based; conditions: in vivo, 336 h, time 14 day
Outline: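 Two-week repeat-dose toxicity study in rats. Oral dosing in 0.5% methylcellulose at 3, 10, 30 (males)/15 (females) mg/kg, N=4/sex/dose. Food intake, body weight gain and histopathology were assessed.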

[6] = Fraction unbound in Wistar Han rat plasma; assay type: ADME
[7] = Thermodynamic solubility of compound at pH 6.5; assay type: physicochemical; conditions: buffer, read-out: Therm_solubility
[8] = fCmax in dog at 1 mg/kg, po measured after 4 hrs using spray-dried dispersion formulation; assay type: ADME, organism-based, Canis lupus familiaris; conditions: in vivo
Outline: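 Dogs from the crossover cardiovascular telemetry study (N=4), dosed orally at 0.3, 1 and 3 mg/kg; unbound Cmax extrapolated from 4 h post-dose in-life plasma samples.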

[9] = Oral bioavailability in rat at 0.5 mg/kg; assay type: ADME, organism-based; conditions: in vivo
[10] = Toxicity in dog assessed as induction of mucoid feces at 15 mg/kg, po using spray-dried dispersion formulation; assay type: organism-based, Canis lupus familiaris; conditions: in vivo
[11] = target: T1, Muscarinic acetylcholine receptor M5 (Homo sapiens, UniProt P08912); test: Positive allosteric modulation of human recombinant muscarinic M5 receptor stably expressed in CHO cells assessed as increase in Ach-induced accumulation of intracellular calcium level upto 10 uM incubated for 10 mins followed by addition of Ach at EC20 concentration by Fluo-8AM dye based FLIPR TETRA method
T1 sequence (P08912 whole entry): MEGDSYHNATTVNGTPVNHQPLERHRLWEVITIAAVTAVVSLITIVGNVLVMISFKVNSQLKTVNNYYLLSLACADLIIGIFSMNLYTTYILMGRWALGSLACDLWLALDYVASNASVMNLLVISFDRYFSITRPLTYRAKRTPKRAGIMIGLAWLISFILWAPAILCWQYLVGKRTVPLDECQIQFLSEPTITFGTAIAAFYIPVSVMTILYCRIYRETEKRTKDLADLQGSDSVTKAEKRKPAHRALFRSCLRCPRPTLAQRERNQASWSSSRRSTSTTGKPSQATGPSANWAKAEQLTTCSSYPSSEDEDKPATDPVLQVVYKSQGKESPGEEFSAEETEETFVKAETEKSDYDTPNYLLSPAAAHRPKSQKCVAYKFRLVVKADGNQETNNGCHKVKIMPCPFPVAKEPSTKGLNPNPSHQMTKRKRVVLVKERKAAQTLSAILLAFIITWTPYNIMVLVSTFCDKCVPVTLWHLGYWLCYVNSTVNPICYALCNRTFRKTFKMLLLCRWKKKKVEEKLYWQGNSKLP

[12] = target: T2, Muscarinic acetylcholine receptor M4 (Homo sapiens, UniProt P08173); test: Agonist activity at human recombinant muscarinic M4 receptor stably expressed in HEK cells assessed as increase in cAMP accumulation up to 10 uM measured after 10 mins by GloSensor cAMP Assay; assay type: cell-based
T2 sequence (P08173 whole entry): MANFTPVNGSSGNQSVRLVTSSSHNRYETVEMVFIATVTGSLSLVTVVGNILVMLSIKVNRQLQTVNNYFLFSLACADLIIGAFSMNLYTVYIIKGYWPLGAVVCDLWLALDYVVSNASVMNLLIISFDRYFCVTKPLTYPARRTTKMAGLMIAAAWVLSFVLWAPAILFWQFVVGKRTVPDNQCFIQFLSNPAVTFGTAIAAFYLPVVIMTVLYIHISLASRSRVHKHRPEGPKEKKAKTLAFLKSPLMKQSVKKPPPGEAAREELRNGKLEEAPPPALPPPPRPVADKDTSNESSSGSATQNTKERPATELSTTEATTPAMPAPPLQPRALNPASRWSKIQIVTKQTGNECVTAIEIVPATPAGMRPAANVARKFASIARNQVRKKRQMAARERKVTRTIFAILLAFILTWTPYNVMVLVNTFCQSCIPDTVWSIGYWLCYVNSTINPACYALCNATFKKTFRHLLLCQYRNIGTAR

[13] = target: T3, Muscarinic acetylcholine receptor M1 (Homo sapiens) (UniProt P11229); test: Binding affinity to human muscarinic M1 receptor stably expressed in CHO cells assessed as increase in intracellular calcium level by measuring binding constant measured after 10 mins by Fluo-8AM dye based FLIPR TETRA method; assay type: cell-based; conditions: filed as positive allosteric modulator
T3 sequence (whole entry): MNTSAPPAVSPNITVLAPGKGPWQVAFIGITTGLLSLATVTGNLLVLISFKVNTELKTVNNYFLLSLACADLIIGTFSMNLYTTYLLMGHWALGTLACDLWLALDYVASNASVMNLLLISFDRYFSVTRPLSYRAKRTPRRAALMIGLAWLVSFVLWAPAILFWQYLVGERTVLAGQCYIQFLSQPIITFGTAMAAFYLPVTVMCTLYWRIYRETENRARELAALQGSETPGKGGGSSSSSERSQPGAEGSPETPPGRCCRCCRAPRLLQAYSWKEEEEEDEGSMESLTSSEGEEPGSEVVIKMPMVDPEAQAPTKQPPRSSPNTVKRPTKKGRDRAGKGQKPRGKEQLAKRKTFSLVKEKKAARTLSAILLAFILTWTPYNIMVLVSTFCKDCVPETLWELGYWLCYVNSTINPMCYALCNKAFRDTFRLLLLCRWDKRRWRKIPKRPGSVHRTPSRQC

[14] = Ratio of AUC in rat brain to fAUC in rat plasma; assay type: ADME, cell-free; conditions: in vivo

Cc1cnc(C(=O)N[C@H]2CCOC[C@@H]2O)cc1Cc1ccc(-c2cscn2)cc1
Activity [1]: Toxic
Activity [2]: Toxic
Kp uu [3]: 0.34
NOAEL [4]: 5 mg/kg
Activity [5]: Non-Toxic
Fu [6]: 4.3%
solubility thermodynamic [7]: 2.7 µg/mL (≈ 6.59 µM)
fCmax [8]: 169 nM
bioavailability [9]: 112%
Activity [10]: Toxic
Activity [11]: Not Active
Activity [12]: Not Active
Kb [13]: 5 µM
Ratio AUC [14]: 0.36
